Results taken from ChEMBL document CHEMBL1123741 (J Med Chem, 1987).
≈ marks a conversion by molar mass, not a printed value.

Legend:
Cavia porcellus [1] = species: Cavia porcellus; assay: Compound (5%) was evaluated for its effect on (no. of areas = 4)maximum score in HSV-1 cutaneous infection of guinea pig; expressed as maximum score; assay type: functional
Cavia porcellus [2] = species: Cavia porcellus; assay: Compound (5%) was evaluated for its effect on (no. of areas = 4)mean peak lesion score in HSV-1 cutaneous infection of guinea pig; expressed as mean peak lesion score; assay type: functional
Cavia porcellus [3] = species: Cavia porcellus; assay: Compound (5%) was evaluated for its effect on (no. of areas = 4) mean area under lesion score-day curve in HSV-1 cutaneous infection of guinea pig; expressed as mean area under lesion score-day curve; assay type: functional
Cavia porcellus [4] = species: Cavia porcellus; assay: Compound (5%) was evaluated for its effect on (no. of areas = 4) time to start healing in HSV-1 cutaneous infection of guinea pig; expressed as time to start healing; assay type: functional
Mus musculus [5] = assay: Compound was evaluated for its effect ofHSV -2 induced mortality in mice measured as survivors/total (%) at the dose of 100 mg/kg per day; 5/10; assay type: functional
Method in brief: (§1)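 Female Swiss mice, 16–18 g, anesthetized and inoculated intracerebrally with 10 LD50 of HSV 2 (G strain), then randomized into groups of 8–12. Dosing was ip, b.i.d. for 5 consecutive days, starting 1 h postinfection. Mortality was followed for 21 days. P values were from the two-tailed Fisher exact test for survivors and the Gehan-Wilcoxon test for mean survival time.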

Mus musculus [6] = assay: Compound was evaluated for its effect ofHSV -2 induced mortality in mice measured as survivors/total (%) at the dose of 12.5 mg/kg per day; 2/10; assay type: functional; method in brief: as §1
Mus musculus [7] = assay: Compound was evaluated for its effect ofHSV -2 induced mortality in mice measured as survivors/total (%) at the dose of 25 mg/kg per day; 0/10; assay type: functional; method in brief: as §1
Mus musculus [8] = assay: Compound was evaluated for its effect ofHSV -2 induced mortality in mice measured as survivors/total (%) at the dose of 50 mg/kg per day; 3/10; assay type: functional; method in brief: as §1
Mus musculus [9] = assay: Compound was evaluated for its effect on HSV -2 induced mortality in mice measured as survivors/total (%) at the dose of 200 mg/kg per day; 6/12; assay type: functional; method in brief: as §1
Mus musculus [10] = assay: Compound was evaluated for its effect on HSV -2 induced mortality in mice measured as mean survival time (MST) at the dose of 100 mg/kg per day; assay type: functional; method in brief: as §1
Mus musculus [11] = assay: Compound was evaluated for its effect on HSV -2 induced mortality in mice measured as mean survival time (MST) at the dose of 12.5 mg/kg per day; assay type: functional; method in brief: as §1
Mus musculus [12] = assay: Compound was evaluated for its effect on HSV -2 induced mortality in mice measured as mean survival time (MST) at the dose of 200 mg/kg per day; assay type: functional; method in brief: as §1
Mus musculus [13] = assay: Compound was evaluated for its effect on HSV -2 induced mortality in mice measured as mean survival time (MST) at the dose of 25 mg/kg per day; assay type: functional; method in brief: as §1
Vero [14] = assay: Compound was evaluated for antiviral activity against Herpes simplex virus (HSV) -1 (BW) in Vero cell cultures; assay type: functional; details: Chlorocebus sabaeus, read-out: ID50 (the source's name)
Method in brief: (§2)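 Vero cell cultures were infected with HSV-1 strain BWˢ or HSV-2 strain MS. Antiviral activity was read by the dye-uptake method. The 50% inhibitory dose (ID50) was obtained by linear regression.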

Vero [15] = assay: Compound was evaluated for antiviral activity against Herpes simplex virus (HSV) -2 (MS) in Vero cell cultures; assay type: functional; details: Chlorocebus sabaeus, read-out: ID50 (the source's name); method in brief: as §2
Mus musculus [16] = assay: Compound was evaluated for its effect on HSV -2 induced mortality in mice measured as mean survival time (MST) at the dose of 50 mg/kg per day; assay type: functional; method in brief: as §1
Mus musculus [17] = assay: Compound was evaluated for its effect of HSV -2 induced mortality in mice measured as survivors/total (%) at the dose of 25 mg/kg per day; 3/9; assay type: functional; method in brief: as §1
Mus musculus [18] = assay: Compound was evaluated for its effect of HSV -2 induced mortality in mice measured as survivors/total (%) at the dose of 50 mg/kg per day; 4/10; assay type: functional; method in brief: as §1
Mus musculus [19] = assay: Compound was evaluated for its effect of HSV -2 induced mortality in mice measured as survivors/total (%) at the dose of 100 mg/kg per day; 3/8; assay type: functional; method in brief: as §1
Mus musculus [20] = assay: Compound was evaluated for its effect of HSV -2 induced mortality in mice measured as survivors/total (%) at the dose of 12.5 mg/kg per day; 2/10; assay type: functional; method in brief: as §1
Cavia porcellus [21] = species: Cavia porcellus; assay: Compound (5%) was evaluated for its effect on (no. of areas = 3) mean area under lesion score-day curve in HSV-1 cutaneous infection of guinea pig; expressed as mean area under lesion score-day curve; assay type: functional
Cavia porcellus [22] = species: Cavia porcellus; assay: Compound (5%) was evaluated for its effect on (no. of areas = 3)maximum score in HSV-1 cutaneous infection of guinea pig; expressed as maximum score; assay type: functional
Cavia porcellus [23] = species: Cavia porcellus; assay: Compound (5%) was evaluated for its effect on (no. of areas =3) time to start healing in HSV-1 cutaneous infection of guinea pig; expressed as time to start healing; assay type: functional
Mus musculus [24] = assay: Compound was evaluated for its effect of HSV -2 induced mortality in mice measured as survivors/total (%) at the dose of 25 mg/kg per day; 5/10; assay type: functional; method in brief: as §1
Mus musculus [25] = assay: Compound was evaluated for its effect of HSV -2 induced mortality in mice measured as survivors/total (%) at the dose of 50 mg/kg per day; 5/10; assay type: functional; method in brief: as §1
Mus musculus [26] = assay: Compound was evaluated for its effect of HSV -2 induced mortality in mice measured as survivors/total (%) at the dose of 100 mg/kg per day; 3/10; assay type: functional; method in brief: as §1
Mus musculus [27] = assay: Compound was evaluated for its effect of HSV -2 induced mortality in mice measured as survivors/total (%) at the dose of 200 mg/kg per day; 6/10; assay type: functional; method in brief: as §1
Cavia porcellus [28] = species: Cavia porcellus; assay: Compound (5%) was evaluated for its effect on (no. of areas = 3) time to start healing in HSV-1 cutaneous infection of guinea pig; expressed as time to start healing; assay type: functional
Human alphaherpesvirus 1 = assay: Compound (5%) was evaluated for its effect on (no. of areas = 3)mean peak lesion score in HSV-1 cutaneous infection of guinea pig; expressed as mean peak lesion score; assay type: functional
[29] = substrate: Cc1cn([C@@H]2O[C@H](CO)[C@@H](O)[C@@H]2F)c(=O)[nH]c1=O; details: Chlorocebus sabaeus; Vero
[30] = substrate: NC1=NC(=O)C2N=CN(COCCO)C2=N1; details: Chlorocebus sabaeus; Vero
[31] = substrate: O=c1[nH]c(=O)n([C@@H]2O[C@H](CO)[C@@H](O)[C@@H]2F)cc1I; details: Chlorocebus sabaeus; Vero

| Molecule | Activity (Cavia porcellus [1]) | Activity (Cavia porcellus [2]) | Activity (Cavia porcellus [3]) | Activity (Cavia porcellus [4]) | MST (Mus musculus [10]) | MST (Mus musculus [11]) | MST (Mus musculus [12]) | MST (Mus musculus [13]) | IC50 (Vero [14]) | IC50 (Vero [15]) | MST (Mus musculus [16]) | Activity (Mus musculus [20]) | Activity (Cavia porcellus [21]) | Activity (Cavia porcellus [22]) | other results |
| --- | --- | --- | --- | --- | --- | --- | --- | --- | --- | --- | --- | --- | --- | --- | --- |
| CCc1cn([C@@H]2O[C@H](CO)[C@@H](O)[C@@H]2F)c(=O)[nH]c1=O | 3 days | 1.5 | 10 | 6.5 days | 18 days | 8 days | 19 days | 9 days | 0.99 µg/mL (≈ 3.61 µM) | 2.7 µg/mL (≈ 9.85 µM) | 12 days |  |  |  | Activity (Mus musculus [5]): 5%; Activity (Mus musculus [6]): 2%; Activity (Mus musculus [7]): 0%; Activity (Mus musculus [8]): 3%; Activity (Mus musculus [9]): 6% |
| NC1=NC(=O)C2N=CN(COCCO)C2=N1 (stereo not given) | 4 days | 2.5 | 15.2 | 6.25 days | 13 days | 8 days |  | 10 days | 0.7 µg/mL (≈ 3.11 µM) | 1.1 µg/mL (≈ 4.88 µM) | 10 days | 2% |  |  | Activity (Mus musculus [17]): 3%; Activity (Mus musculus [18]): 4%; Activity (Mus musculus [19]): 3% |
| O=c1[nH]c(=O)n([C@@H]2O[C@H](CO)[C@@H](O)[C@@H]2F)cc1I [FIALURIDINE] |  | 1 |  |  | 13 days | 10 days | 21 days | 18 days | 0.96 µg/mL (≈ 2.58 µM) | 0.64 µg/mL (≈ 1.72 µM) | 18 days | 2% | 9.6 | 3 days | Activity (Cavia porcellus [23]): 4.67 days; Activity (Mus musculus [24]): 5%; Activity (Mus musculus [25]): 5%; Activity (Mus musculus [26]): 3%; Activity (Mus musculus [27]): 6% |
| Cc1cn([C@@H]2O[C@H](CO)[C@@H](O)[C@@H]2F)c(=O)[nH]c1=O [5-METHYL-2'-FLUOROARAURACIL] |  |  |  |  |  |  |  |  | 1.3 µg/mL (≈ 5 µM) | 0.13 µg/mL (≈ 0.5 µM) |  |  | 2.7 | 2.67 days | Activity (Cavia porcellus [28]): 5.33 days; Activity (Human alphaherpesvirus 1): 0.75 |
| Thymidine kinase, cytosolic (Homo sapiens), P04183 (protein) MSCINLPTVLPGSPSKTRGQIQVILGPMFSGKSTELMRRVRRFQIAQYKCLVIKYAKDTRYSSSFCTHDRNTMEALPACLLRDVAQEALGVAVIGIDEGQFFPDIVEFCEAMANAGKTVIVAALDGTFQRKPFGAILNLVPLAESVVKLTAVCMECFREAAYTKRLGTEKEVEVIGGADKYHSVCRLCYFKKASGQPAGPDNKENCPVPGKPGEAVAARKLFAPQQILQCSPAN |  |  |  |  |  |  |  |  |  |  |  |  |  |  | Ki [29]: 60 µM; Ki [30]: > 4920 µM; Ki [31]: 53 µM |
